Assay results from different studies.
Compare with care: the assays were run in different laboratories.
Observed: cell growth or viability

Cc1cccc(NC(=O)Nc2ccc(-c3ccc4ncn(Cc5ccccc5)c(=O)c4c3)cn2)c1 — IC50 (HCC827; CCK-8; 72 h): 7.31 µM
O=P1(C2CCCCC2)CCCCC1 — IC50 (HaCaT; MTT; 72 h): > 100 µM
CC(C)[C@@H]1NC(=O)[C@H](Cc2c[nH]cn2)NC1=O — IC50 (ASPC1; SRB): > 15 µM
COc1ccccc1Cn1nc(-c2ccc(CO)o2)c2ccccc21 — IC50 (HuCCT-1; ATP luminescence): > 46 µM
O=C1CS/C(=N\c2cc(C(F)(F)F)ccc2-c2nnc(N3C(=O)CS/C3=N\c3ccc(F)cc3)s2)N1c1ccc(F)cc1 — IC50 (WI-38; MTT): 19.2 µM
Nc1c([I+]c2ccccc2)c(=O)oc2ccccc12 — IC50 (HaCaT; MTT; 48 h): 65.4 µM
O=c1[nH]cc(F)c(=O)[nH]1 — IC50 (WI-38; MTT; 72 h): 42.2 µM
COc1cccc2c1C(=O)c1c(O)c3c(c(O)c1C2=O)C[C@@](O)(C(=O)CO)C[C@@H]3O[C@H]1C[C@H](N)[C@H](O)[C@H](C)O1 — IC50 (WI-38; MTT): 52.6 µM
CCCn1cnc2ccc(-c3ccc(NC(=O)c4ccccc4)nc3)cc2c1=O — IC50 (HCC827; CCK-8; 72 h): 0.1 µM
O=C1CS/C(=N\c2cc(C(F)(F)F)ccc2-c2nnc(N3C(=O)CS/C3=N\c3cccc(Cl)c3)s2)N1c1cccc(Cl)c1 — IC50 (WI-38; MTT): 47.1 µM
NCc1ccc(-c2nn(Cc3ccccn3)c3cccnc23)o1 — IC50 (HuCCT-1; ATP luminescence): > 46 µM
O=C(Nc1ccc(-c2ccc3ncn(Cc4ccccc4)c(=O)c3c2)cn1)C1CCCC1 — IC50 (HCC827; CCK-8; 72 h): > 10 µM
COc1cccc(Cn2nc(-c3ccc(CO)o3)c3ccccc32)c1 — IC50 (HuCCT-1; ATP luminescence): > 46 µM
Cc1ccc(NC(=O)Nc2ccc(-c3ccc4ncn(Cc5ccccc5)c(=O)c4c3)cn2)cc1 — IC50 (HCC827; CCK-8; 72 h): > 10 µM
O=C1CS/C(=N\c2cc(C(F)(F)F)ccc2-c2nnc(N3C(=O)CS/C3=N\c3ccc(Cl)cc3)s2)N1c1ccc(Cl)cc1 — IC50 (WI-38; MTT): 49.2 µM
CCCCC(=O)Nc1ccc(-c2ccc3ncn(CCCC)c(=O)c3c2)cn1 — IC50 (HCC827; CCK-8; 72 h): 0.13 µM
Cc1nc(Nc2ncc(C(=O)Nc3c(C)cccc3Cl)s2)cc(N2CC[C@H](O)C2)n1 — IC50 (OCI-LY19; ATP luminescence; 72 h): > 10 µM
CCCCn1cnc2ccc(-c3ccc(NC(=O)C4CCC4)nc3)cc2c1=O — IC50 (HCC827; CCK-8; 72 h): 6.31 µM
CC1=CC(=O)C(C(C)C)=CC1=O — IC50 (SNB-19; SRB; 48 h): 56.9 µM
